This note sets out measurements from ChEMBL document CHEMBL4359825, “Synthesis of novel S-linked dihydroartemisinin derivatives and evaluation of their anticancer activity” (Eur J Med Chem, 2019).

Activity calls are given as the source filed them. The rule behind the calls is not given here.

Assay [1] has as its system PC-3. Description: Downregulation of cyclinB1 mRNA expression in human PC3 cells at 3 to 10 uM measured after 72 hrs by TRIzol dye based RT-PCR analysis. The class given is functional, cell-based. The gist of the method:
(§1)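 PC-3 (1.25 × 10^5/well) treated 72 h with 3 or 10 μM. Total RNA extracted with TRIzol; cDNA made from 2 μg RNA. SYBR qPCR: 95 °C 10 min, then 40 cycles of 95 °C/60 °C. Expression normalised to GAPDH by 2^-ΔΔCt; three experiments.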

Assay [2] relates to PC-3. Description: Induction of cell death in human PC3 cells measured after 72 hrs by propidium iodide staining based flow cytometry analysis. The class given is functional. The gist of the method: (§2)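 PC-3 cells in six-well plates exposed to 3 or 10 μM for 72 h, 0.1% DMSO vehicle as control; cells harvested, PBS-washed, stained with propidium iodide (5 μg/mL) 20 min at 4 °C; percentage dead cells read by flow cytometry; t-test against vehicle.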

Assay [3] deals with PC-3. Description: Antiproliferative activity against human PC3 cells assessed as reduction in cell viability upto 10 uM incubated for 24 hrs by MTT assay. It counts as functional, cell-based. (Tetrazolium assays rely on reduction of a dye to a coloured formazan, in cell work by metabolically active cells.)
Assay [4] relates to HepG2. Description: Anticancer activity against human HepG2 cells assessed as cell viability measured after 72 hrs by MTT assay (reference value: 100 +/- 6.5 %). The class given is functional. Further details: concentration or dose not given beside the values.
Assay [5] concerns PC-3. Description: Downregulation of Pin1 in human PC3 cells harboring siRNA measured after 72 hrs by Western blot analysis. It counts as functional, cell-based. The gist of the method: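 PC-3 cells (1.5 × 10^5/well) transfected with Pin1 siRNA (25 nM) using Lipofectamine RNAiMAX in Opti-MEM, alone or with test agent, for 72 h. Pin1 assessed by western blot with β-actin loading control.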

Assay [6] concerns PC-3. Description: Induction of apoptosis in human PC3 cells assessed as decrease in pro-caspase-9 level after 72 hrs by Western blot analysis. The class given is functional, cell-based. The gist of the method: (§3)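 Western blot: PC-3 seeded 1.25 × 10^5/well, exposed to 0.1–10 μM for 72 h. Lysed in 2× SDS buffer and sonicated; 20–25 μg protein run on 12% SDS gel, transferred to PVDF, blocked in 5% BSA/TBST. Primary antibodies overnight, secondary 1 h; ECL detection, β-actin loading control.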

The test system of assay [7] is PC-3. Description: Antimigratory activity against human PC3 cells assessed as reduction in cell migration at 10 uM measured upto 24 hrs in presence of pan-caspase inhibitor Z-VAD-fmk by scratch wound healing assay. The class given is functional, cell-based. The gist of the method:
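PC-3 monolayers pretreated 2 h with pan-caspase inhibitor Z-VAD-FMK (10 μM) before scratching and treatment with test agent. Wound closure imaged by phase contrast at 0, 12 and 24 h.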

The subject of assay [8] is PC-3. Description: Downregulation of cMyc in human PC3 cells at 3 to 10 uM measured after 72 hrs by Western blot analysis. It counts as functional, cell-based. The gist of the method: as §3
In general terms: In western blotting, separated proteins are transferred to a membrane and probed.

Assay [9] has as its system PC-3. The assay can be described thus: Downregulation of BCL-xL mRNA expression in human PC3 cells at 3 to 10 uM measured after 72 hrs by TRIzol dye based RT-PCR analysis. It counts as functional, cell-based. The gist of the method:
as §1

The test system of assay [10] is PC-3. The assay can be described thus: Cell cycle arrest in human PC3 cells assessed as accumulation at S phase at 10 uM measured after 48 hrs by RNase/propidium iodide staining based flow cytometry analysis (reference value: 22.40 %). The class given is functional. (In general: Flow cytometry measures light scatter and fluorescence of single cells or particles in a stream.)

The target of assay [11] is Peptidyl-prolyl cis-trans isomerase NIMA-interacting 1 (Homo sapiens) (UniProt Q13526). The assay can be described thus: Inhibition of Pin1 in human PC3 cells assessed as downregulation of cyclin D1 measured after 72 hrs by Western blot analysis. The class given is cell-based. The method, boiled down: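 PC-3 cells (1.25×10^5 per well) exposed 72 h to 0.1, 0.3, 1, 3 or 10 μM; lysed in 2× SDS buffer, sonicated, BCA-quantified; 20-25 μg protein on 12% SDS gel, PVDF, 5% BSA block, primary antibody overnight, secondary 1 h; ECL detection, β-actin loading control.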

Assay [12] deals with PC-3. Description: Cell cycle arrest in human PC3 cells assessed as accumulation at G0/G1 phase at 10 uM measured after 48 hrs by RNase/propidium iodide staining based flow cytometry analysis (reference value: 42.59 %). It counts as functional.
Assay [13] concerns PC-3. The assay can be described thus: Cytotoxicity against human PC3 cells assessed as reduction in cell viability at 3 to 10 uM pretreated with NAC for 2 hrs followed by compound addition and measured after 72 hrs by MTT assay. It counts as functional, cell-based. The method, boiled down: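 PC-3 cells in 96-well plates pretreated 2 h with N-acetyl cysteine (20 μM), then exposed to 3 or 10 μM test agent for 72 h. Viability read by MTT as in the standard protocol, absorbance 570 nm, relative to DMSO control. Three separate experiments.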

Assay [14] deals with PC-3. Description: Antimetastatic activity against human PC3 cells assessed as inhibition of MMP-9 at 3 to 10 uM measured after 48 hrs by gelatin zymography. The class given is functional, cell-based. The gist of the method: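 PC-3 monolayers scratched, then treated with 3 or 10 μM for 48 h in serum-containing medium, then 24 h in serum-free medium. Conditioned medium run non-reduced on 7.5% SDS-PAGE containing gelatin 4 mg/mL. Gel washed in 2.5% Triton X-100, incubated 24 h at 37 °C in Tris pH 7.5 with CaCl2/ZnCl2, Coomassie stained; lysis seen as clear bands.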

Assay [15] concerns PC-3. Description: Induction of cell death in human PC3 cells at 3 uM measured after 72 hrs by propidium iodide staining based flow cytometry analysis (reference value: 0.5 %). The class given is functional. The method, boiled down: as §2
Assay [16] relates to PC-3. The assay can be described thus: Induction of cell death in human PC3 cells at 10 uM measured after 72 hrs by propidium iodide staining based flow cytometry analysis (reference value: 0.5 %). It counts as functional. The method, boiled down: as §2
In assay [17] the test system is PC-3. The assay can be described thus: Induction of apoptosis in human PC3 cells assessed as nuclear condensation at 3 to 10 uM after 72 hrs by Hoechst 33342 staining based fluorescence microscopy. The class given is functional, cell-based. The method, boiled down:
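PC-3 cells treated 72 h with 3 or 10 μM, stained with Hoechst 33342 for 15 min at room temperature in the dark, washed with PBS, and nuclei examined by fluorescence microscopy for condensation.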

Assay [18] has as its system PC-3. Description: Induction of apoptosis in human PC3 cells assessed as decrease in pro-caspase-3 level after 72 hrs by Western blot analysis. It counts as functional, cell-based. The method, boiled down: as §3
Assay [19] has as its system PC-3. Description: Induction of apoptosis in human PC3 cells assessed as down-regulation of BCL-xL expression measured after 72 hrs by Western blot analysis. It counts as functional, cell-based. The gist of the method: as §3
Assay [20] deals with PC-3. The assay can be described thus: Induction of apoptosis in human PC3 cells assessed as upregulation of Bax expression measured after 72 hrs by Western blot analysis. The class given is functional, cell-based. The gist of the method:
as §3

For assay [21], the system named is HeLa. The assay can be described thus: Anticancer activity against human HeLa cells assessed as cell viability measured after 72 hrs by MTT assay (reference value: 100 +/- 11.5 %). The class given is functional. Further details: concentration or dose not given beside the values.
Assay [22] has as its system MDA-MB-231. Description: Anticancer activity against human MDA-MB-231 cells assessed as cell viability measured after 72 hrs by MTT assay (reference value: 100 +/- 20.0 %). Further details: concentration or dose not given beside the values. The class given is functional.
Assay [23] relates to PC-3. Description: Induction of apoptosis in human PC3 cells assessed as cell shrinkage at 3 to 10 uM after 72 hrs by phase contrast microscopy. It counts as functional, cell-based. The gist of the method: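 PC-3 cells in exponential growth exposed to 3 or 10 μM for 72 h, washed gently with PBS, and apoptotic morphology recorded by phase-contrast microscopy.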
For assay [24], the system named is A-431. Description: Anticancer activity against human A431 cells assessed as reduction in cell viability measured after 72 hrs by MTT assay. It counts as functional, cell-based. To be noted: A-431, 72 h.

Peptidyl-prolyl cis-trans isomerase NIMA-interacting 1 (Homo sapiens), sequence (Q13526 whole entry): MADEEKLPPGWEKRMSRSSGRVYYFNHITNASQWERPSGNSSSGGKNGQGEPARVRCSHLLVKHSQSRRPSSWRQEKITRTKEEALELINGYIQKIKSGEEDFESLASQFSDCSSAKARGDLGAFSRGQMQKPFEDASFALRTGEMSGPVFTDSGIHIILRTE

In the case of `COC(=O)Cc1ccc(S[C@@H]2O[C@@H]3O[C@@]4(C)CC[C@H]5[C@H](C)CC[C@@H]([C@H]2C)[C@@]35OO4)cc1`, the outcome in assay [1], in assay [5], in assay [8], in assay [9], in assay [17] and in [23] was Active. The Activity result in assay [2] was “Dose-dependent effect”; in assay [4], 50%; in assay [6], “Dose-dependent effect”; in [10], 13.21%; in [12], 53.71%; in [15], 26.3%. For the same compound, the Activity is 28.9% in [16]; “Dose-dependent effect” in [18]; “Dose-dependent effect” in [19]; “Dose-dependent effect” in [20]; 43% in assay [21]; 45% in assay [22]. For the same compound, the outcome in [3] and in assay [13] was inactive. Moreover, the inhibition result in [7] is “inactive”. Further, the inhibition entry in [11] and in assay [14] was “Dose-dependent effect” throughout. Besides, the 50% inhibitory concentration (IC50) in [24] stood at 13.3 µM.

Usually IC50 stands for the concentration that inhibits the measured activity by half.
